{"source": "ChEMBL document CHEMBL1137876", "about": "“Synthesis and biological evaluation of novel cytotoxic phospholipids for prostate cancer” (Bioorg Med Chem Lett, 2004)", "key": {"LNCaP [1]": {"system": "LNCaP", "test": "Concentration required to inhibit proliferation of LNCaP prostate cancer cell lines", "type": "functional, cell-based", "settings": "Homo sapiens; call rule not given here", "outline": "(§1)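 SRB assay. Cells were exposed to compound at 0–100 µM for 96 h, then fixed with 10% trichloroacetic acid, washed five times with water, air dried overnight and stained with SRB. Protein-bound dye was read at 540 nm.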"}, "CHO": {"system": "CHO", "test": "Concentration required to inhibit tumor growth in CHO cells", "type": "functional, cell-based", "settings": "Cricetulus griseus", "outline": "as §1"}, "DU-145 [2]": {"system": "DU-145", "test": "Concentration required to inhibit proliferation of DU-145 prostate cancer cell lines; NA denotes not active", "type": "functional, cell-based, Homo sapiens", "outline": "as §1"}, "[3]": {"test": "Concentration required to inhibit proliferation of TSU prostate cancer cell lines; NA denotes not active", "type": "functional, cell-based, Homo sapiens", "outline": "as §1"}, "[4]": {"test": "Concentration required to inhibit tumor growth in RH7777 cells", "type": "functional, cell-based", "outline": "as §1"}, "PC-3 [5]": {"system": "PC-3", "test": "Concentration required to inhibit proliferation of PC-3 prostate cancer cell lines; NA denotes not active", "type": "functional, cell-based, Homo sapiens", "outline": "as §1"}, "LNCaP [6]": {"system": "LNCaP", "test": "Concentration required to inhibit proliferation of LNCaP prostate cancer cell lines; NA denotes not active", "type": "functional, cell-based, Homo sapiens", "outline": "as §1"}, "[7]": {"test": "Concentration required to inhibit proliferation of PPC-1 prostate cancer cell lines", "type": "functional, cell-based", "settings": "Homo sapiens", "outline": "as §1"}, "DU-145 [8]": {"system": "DU-145", "test": "Concentration required to inhibit proliferation of DU-145 prostate cancer cell lines", "type": "functional, cell-based", "settings": "Homo sapiens", "outline": "as §1"}, "PC-3 [9]": {"system": "PC-3", "test": "Concentration required to inhibit proliferation of PC-3 prostate cancer cell lines", "type": "functional, cell-based", "settings": "Homo sapiens", "outline": "as §1"}, "[10]": {"test": "Concentration required to inhibit proliferation of TSU prostate cancer cell lines", "type": "functional, cell-based", "settings": "Homo sapiens", "outline": "as §1"}}}
{"smiles": "O=c1[nH]cc(F)c(=O)[nH]1", "note": "[FLUOROURACIL]", "values": [{"measurement": "IC50", "setting": "LNCaP [1]", "result": 4.9, "unit": "µM"}]}
{"smiles": "CCCCCCCC/C=C/CCCCCCCCC(=O)NCCO", "values": [{"measurement": "IC50", "setting": "CHO", "result": "> 20", "unit": "µM"}, {"measurement": "IC50", "setting": "DU-145 [2]", "result": "Not Active"}, {"measurement": "IC50", "setting": "[3]", "result": "Not Active"}, {"measurement": "IC50", "setting": "[4]", "result": "> 20", "unit": "µM"}, {"measurement": "IC50", "setting": "PC-3 [5]", "result": "Not Active"}, {"measurement": "IC50", "setting": "LNCaP [6]", "result": "Not Active"}, {"measurement": "IC50", "setting": "[7]", "result": "> 20", "unit": "µM"}]}
{"smiles": "CCCCCCCC/C=C/CCCCCCCCNC(=O)[C@@H](N)CO", "values": [{"measurement": "IC50", "setting": "CHO", "result": 5.2, "unit": "µM"}, {"measurement": "IC50", "setting": "DU-145 [8]", "result": 6.9, "unit": "µM"}, {"measurement": "IC50", "setting": "[4]", "result": 6.8, "unit": "µM"}, {"measurement": "IC50", "setting": "PC-3 [9]", "result": 5.9, "unit": "µM"}, {"measurement": "IC50", "setting": "LNCaP [1]", "result": 6.6, "unit": "µM"}, {"measurement": "IC50", "setting": "[7]", "result": 5.1, "unit": "µM"}, {"measurement": "IC50", "setting": "[10]", "result": 5.5, "unit": "µM"}]}
{"smiles": "CCCCCCCC/C=C/CCCCCCCCC(=O)NCCOP(=O)(O)O", "values": [{"measurement": "IC50", "setting": "CHO", "result": "> 50", "unit": "µM"}, {"measurement": "IC50", "setting": "DU-145 [8]", "result": "> 50", "unit": "µM"}, {"measurement": "IC50", "setting": "[4]", "result": "> 50", "unit": "µM"}, {"measurement": "IC50", "setting": "LNCaP [6]", "result": "Not Active"}, {"measurement": "IC50", "setting": "PC-3 [9]", "result": "> 50", "unit": "µM"}, {"measurement": "IC50", "setting": "[7]", "result": 50, "unit": "µM"}, {"measurement": "IC50", "setting": "[10]", "result": "> 50", "unit": "µM"}]}
{"smiles": "CCCCCCCCNC(=O)[C@H](CO)NC(=O)CCCCCCC", "values": [{"measurement": "IC50", "setting": "CHO", "result": "> 100", "unit": "µM"}, {"measurement": "IC50", "setting": "DU-145 [8]", "result": "> 100", "unit": "µM"}, {"measurement": "IC50", "setting": "PC-3 [9]", "result": 81.5, "unit": "µM"}, {"measurement": "IC50", "setting": "LNCaP [1]", "result": "> 100", "unit": "µM"}, {"measurement": "IC50", "setting": "[7]", "result": 81.2, "unit": "µM"}, {"measurement": "IC50", "setting": "[10]", "result": 93.8, "unit": "µM"}]}
